Experimental data as given in ChEMBL document CHEMBL1141420, “Towards a new generation of potential antipsychotic agents combining D2 and 5-HT1A receptor activities” (J Med Chem, 2007).
Activity calls are given as the source filed them. The rule behind the calls is not given here.

Legend:
[1] = biological target: T1, 5-hydroxytryptamine receptor 1A (Homo sapiens) (UniProt P08908); experiment: Agonist activity at human 5HT1A receptor in HeLa cells assessed as stimulation of [35S]GTPgammaS binding relative to serotonin; type: functional, cell-based
T1 sequence (whole entry): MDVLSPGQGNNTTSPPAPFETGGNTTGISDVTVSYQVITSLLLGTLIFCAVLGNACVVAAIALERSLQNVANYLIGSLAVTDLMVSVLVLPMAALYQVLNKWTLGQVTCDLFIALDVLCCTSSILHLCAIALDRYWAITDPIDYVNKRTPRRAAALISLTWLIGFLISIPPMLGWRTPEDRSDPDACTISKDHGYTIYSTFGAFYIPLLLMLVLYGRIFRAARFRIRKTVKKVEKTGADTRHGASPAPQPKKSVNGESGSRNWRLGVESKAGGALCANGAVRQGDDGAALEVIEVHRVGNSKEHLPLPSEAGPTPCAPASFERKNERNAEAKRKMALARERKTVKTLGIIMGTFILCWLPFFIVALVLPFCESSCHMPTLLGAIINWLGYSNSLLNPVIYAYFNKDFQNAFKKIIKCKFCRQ
Summary of the method: (§1)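 Membranes from HeLa cells expressing human 5-HT1A, prepared by homogenisation and 40 000 g spins in Hepes/EDTA, incubated with compound 1 h at 30 °C. [35S]GTPγS added at 0.1 nM final, then 30 min at 30 °C. Filtration and scintillation counting. Six concentrations from 10^-10 to 10^-5 M, triplicate, three experiments.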

[2] = biological target: T2, 5-hydroxytryptamine receptor 1A (Rattus norvegicus, UniProt P19327); experiment: Displacement of [3H]OH-DPAT from rat cortex 5HT1A receptor
T2 sequence (P19327 whole entry): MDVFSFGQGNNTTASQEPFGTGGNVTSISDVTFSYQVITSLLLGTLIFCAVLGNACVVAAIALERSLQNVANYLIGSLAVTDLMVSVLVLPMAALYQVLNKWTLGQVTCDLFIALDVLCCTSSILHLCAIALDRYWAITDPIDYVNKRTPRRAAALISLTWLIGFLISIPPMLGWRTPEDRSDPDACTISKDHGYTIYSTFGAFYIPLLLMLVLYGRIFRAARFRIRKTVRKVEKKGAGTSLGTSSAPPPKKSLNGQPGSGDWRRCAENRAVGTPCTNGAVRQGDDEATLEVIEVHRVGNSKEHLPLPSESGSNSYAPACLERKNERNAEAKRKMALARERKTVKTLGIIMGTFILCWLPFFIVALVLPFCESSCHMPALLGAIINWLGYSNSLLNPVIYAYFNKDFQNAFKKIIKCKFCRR

Rattus norvegicus [3] = experiment: Normalizing effect on methylphenidate-induced behaviours in ip dosed rat after 30 min; type: functional; conditions: for ED50: 0.5 h
Summary of the method: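 Rats given methylphenidate 40 mg/kg i.p. plus compound i.p. (10 mL/kg; doses as free base), seven per dose. Over 10 min starting 30 min after injection, locomotion, rearing, sniffing, gnawing and licking scored in 10 s observations repeated 10 times. Normalization judged against saline and methylphenidate controls.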

[4] = biological target: T3, 5-hydroxytryptamine receptor 1A (Homo sapiens, UniProt P08908); experiment: Agonist activity at human 5HT1A receptor in HeLa cells assessed as stimulation of [35S]GTP-gamma-S binding; type: functional, cell-based; summary of the method: as §1
T3 sequence (P08908 whole entry): T1 sequence (whole entry)

D(2) dopamine receptor = D(2) dopamine receptor (Rattus norvegicus, UniProt P61169); experiment: Displacement of [3H]YM-09151-2 from rat striatum D2 receptor
[5] = biological target: 5-hydroxytryptamine receptor 2A (Rattus norvegicus, UniProt P14842); experiment: Displacement of [3H]ketanserin from rat cortex 5HT2A receptor
Rattus norvegicus [6] = experiment: Induction of catalepsy in ip dosed rat after 60 min by crossed-leg position test; type: functional; conditions: 1 h
Summary of the method: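 Rats dosed i.p. (10 mL/kg; doses as free base), seven per dose. From 60 min, hind limbs crossed over the ipsilateral forelimbs and time held recorded, up to 30 s. Repeated at 3 and 6 min and the three trials averaged. Incidence taken as catalepsy lasting 30 s.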

Rattus norvegicus [7] = experiment: Induction of forepaw treading in rat at 40 mg/kg, ip; type: functional, organism-based; design: dose 40 mg/kg
Rattus norvegicus [8] = experiment: Ratio of ED50 for LLR induction to ED50 for normalization in ip dosed rat; type: functional
Rattus norvegicus [9] = experiment: Induction of lower lip retraction in ip dosed rat after 15 min; type: functional; conditions: 0.25 h
Summary of the method: (§2)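 Rats given compound i.p. (10 mL/kg; doses as free base), five per dose, observed individually for 10 min from 15 min post-injection. LLR scored present if uninterrupted for ≥3 s, in 10 cycles; response was ≥1 positive score. FBP scored present only if seen over the whole period.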

Rattus norvegicus [10] = experiment: Induction of flat body posture in ip dosed rat after 15 min; type: functional; conditions: 0.25 h; summary of the method: as §2
Rattus norvegicus [11] = experiment: Ratio of ED50 for catalepsy induction to ED50 for normalization in ip dosed rat; type: functional
[12] = biological target: D(2) dopamine receptor (Rattus norvegicus) (UniProt P61169)
D(2) dopamine receptor (Rattus norvegicus), sequence (P61169 whole entry): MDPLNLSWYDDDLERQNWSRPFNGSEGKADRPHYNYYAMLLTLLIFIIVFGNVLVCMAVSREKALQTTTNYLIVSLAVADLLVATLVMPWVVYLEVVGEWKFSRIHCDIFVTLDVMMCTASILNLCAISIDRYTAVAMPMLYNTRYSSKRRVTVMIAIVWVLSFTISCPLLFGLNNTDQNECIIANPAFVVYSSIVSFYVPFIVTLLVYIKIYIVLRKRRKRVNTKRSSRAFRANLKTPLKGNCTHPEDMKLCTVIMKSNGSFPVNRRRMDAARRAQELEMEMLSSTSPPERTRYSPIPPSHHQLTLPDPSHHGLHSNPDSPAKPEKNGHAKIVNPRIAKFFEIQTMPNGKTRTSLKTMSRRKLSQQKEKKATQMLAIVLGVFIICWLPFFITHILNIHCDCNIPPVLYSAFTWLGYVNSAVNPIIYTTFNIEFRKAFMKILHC

5-hydroxytryptamine receptor 2A, sequence (P14842 whole entry): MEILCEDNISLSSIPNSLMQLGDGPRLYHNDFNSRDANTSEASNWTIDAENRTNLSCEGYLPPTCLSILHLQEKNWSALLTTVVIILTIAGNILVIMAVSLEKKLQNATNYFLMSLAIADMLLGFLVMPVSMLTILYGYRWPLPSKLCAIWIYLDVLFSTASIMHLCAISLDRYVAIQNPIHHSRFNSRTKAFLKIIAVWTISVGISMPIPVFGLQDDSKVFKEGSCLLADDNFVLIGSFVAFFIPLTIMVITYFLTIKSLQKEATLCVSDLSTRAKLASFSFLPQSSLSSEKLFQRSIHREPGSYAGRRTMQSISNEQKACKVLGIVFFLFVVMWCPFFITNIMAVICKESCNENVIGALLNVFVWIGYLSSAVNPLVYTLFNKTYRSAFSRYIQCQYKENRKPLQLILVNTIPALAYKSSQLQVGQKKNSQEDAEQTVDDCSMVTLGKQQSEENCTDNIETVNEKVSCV
D(2) dopamine receptor, sequence (P61169 whole entry): as the sequence (P61169 whole entry) above

SMILES: CCC1(C)Cc2cccc(OCCNCc3cccc(C4=CCCC4)c3)c2O1 (stereo unspecified)
- Emax [1]: 77.7%
- Ki [2]: 5.5 nM
- Activity (Rattus norvegicus [3]): Active
- EC50 [4]: 32.4 nM
- Ki (D(2) dopamine receptor): 11.5 nM

SMILES: C1=C(c2cccc(CNCCOc3cccc4c3OCCO4)c2)CCC1
- Emax [1]: 68.9%
- Ki [2]: 1.7 nM
- Activity (Rattus norvegicus [3]): Active
- EC50 [4]: 6.46 nM
- Ki (D(2) dopamine receptor): 0.776 nM

SMILES: C1=C(c2cncc(CNCCOc3cccc4c3OC3(CC3)C4)c2)CCC1
- Emax [1]: 78.5%
- Ki [2]: 3.63 nM
- Activity (Rattus norvegicus [3]): Active
- EC50 [4]: 2.63 nM
- Ki (D(2) dopamine receptor): 0.447 nM

SMILES: CC(C)Oc1ccccc1OCCNCc1cccc(C2=CCCCC2)c1
- Emax [1]: 69.8%
- Ki [5]: 191 nM
- Ki [2]: 12.3 nM
- EC50 [4]: 46.8 nM
- Ki (D(2) dopamine receptor): 1.55 nM

SMILES: CC1(C)Cc2cccc(OCCNCc3cncc(C4=CCCC4)c3)c2O1
- ED50 (Rattus norvegicus [6]): > 40 mg/kg
- Activity (Rattus norvegicus [7]): inactive
- Emax [1]: 72.4%
- Ki [2]: 0.955 nM
- ED50 (Rattus norvegicus [3]): 0.29 mg/kg
- Ratio ED50 (Rattus norvegicus [8]): 6.2
- ED50 (Rattus norvegicus [9]): 1.8 mg/kg
- ED50 (Rattus norvegicus [10]): 4.7 mg/kg
- EC50 [4]: 2.88 nM
- Ki (D(2) dopamine receptor): 0.275 nM
- Ratio ED50 (Rattus norvegicus [11]): >137
- pKb [12]: 9.29

SMILES: CC(C)Oc1ccccc1OCCNCc1cccc(C2CC2)c1
- Ki [5]: 110 nM
- Ki [2]: 61.7 nM
- EC50 [4]: > 10000 nM
- Ki (D(2) dopamine receptor): 0.603 nM

SMILES: CCCN(CCC)C1CCc2cccc(O)c2C1 (stereo unspecified) [8-OH-DPAT]
- ED50 (Rattus norvegicus [6]): > 10 mg/kg
- Emax [1]: 82%
- ED50 (Rattus norvegicus [3]): > 10 mg/kg
- ED50 (Rattus norvegicus [9]): 0.09 mg/kg
- ED50 (Rattus norvegicus [10]): 0.28 mg/kg

SMILES: C1=C(c2cccc(CNCCOc3cccc4c3OC3(CC3)C4)c2)CCC1
- Emax [1]: 93.8%
- Ki [2]: 6.17 nM
- Activity (Rattus norvegicus [3]): Active
- EC50 [4]: 33.9 nM
- Ki (D(2) dopamine receptor): 1.12 nM

SMILES: Fc1ccc(-c2cncc(CNC[C@H]3CCc4ccccc4O3)c2)cc1 [SARIZOTAN]
- Emax [1]: 66.5%
- Ki [5]: 2140 nM
- Ki [2]: 2.24 nM
- EC50 [4]: 77.6 nM
- Ki (D(2) dopamine receptor): 19.1 nM

SMILES: O=C(CCCN1CCC(O)(c2ccc(Cl)cc2)CC1)c1ccc(F)cc1 [HALOPERIDOL]
- ED50 (Rattus norvegicus [6]): 0.3 mg/kg
- ED50 (Rattus norvegicus [3]): 0.31 mg/kg

SMILES: O=c1[nH]c2cccc(N3CCN(Cc4cccc(-c5ccccc5)c4)CC3)c2o1 [BIFEPRUNOX]
- Emax [1]: 60.8%
- Ki [5]: 3310 nM
- Ki [2]: 64.6 nM
- EC50 [4]: 324 nM
- Ki (D(2) dopamine receptor): 1.55 nM

SMILES: CC(C)Oc1ccccc1OCCNCc1cccc(-c2cccs2)c1
- Ki [5]: 562 nM
- Ki [2]: 46.8 nM
- EC50 [4]: > 10000 nM
- Ki (D(2) dopamine receptor): 0.562 nM

SMILES: CC(C)Oc1ccccc1OCCNCc1cccc(C2=CCCCCC2)c1
- Emax [1]: 86.5%
- Ki [5]: 1050 nM
- Ki [2]: 22.9 nM
- EC50 [4]: 1550 nM
- Ki (D(2) dopamine receptor): 3.09 nM

SMILES: CC(C)Oc1ccccc1OCCNCc1cccc(-c2ccsc2)c1
- Emax [1]: 47.7%
- Ki [5]: 347 nM
- Ki [2]: 34.7 nM
- EC50 [4]: 67.6 nM
- Ki (D(2) dopamine receptor): 0.275 nM

SMILES: CC(C)Oc1ccccc1OCCNCc1cccc(-c2ccccc2)c1
- Emax [1]: 73.9%
- Ki [5]: 724 nM
- Ki [2]: 26.3 nM
- EC50 [4]: 1410 nM
- Ki (D(2) dopamine receptor): 0.195 nM

SMILES: CC1(C)Oc2cccc(OCCNCc3cccc(C4=CCCC4)c3)c2O1
- Emax [1]: 90.6%
- Ki [2]: 9.55 nM
- Activity (Rattus norvegicus [3]): Active
- EC50 [4]: 24.5 nM
- Ki (D(2) dopamine receptor): 1.23 nM

SMILES: CC(C)Oc1ccccc1OCCNCc1cccc(C2=CCCC2)c1
- Emax [1]: 54%
- Ki [5]: 646 nM
- Ki [2]: 29.5 nM
- EC50 [4]: 69.2 nM
- Ki (D(2) dopamine receptor): 0.501 nM

SMILES: CC1(C)Cc2cccc(OCCNCc3cccc(C4=CCCC4)c3)c2O1
- ED50 (Rattus norvegicus [6]): > 40 mg/kg
- Activity (Rattus norvegicus [7]): inactive
- Emax [1]: 85.6%
- Ki [2]: 5.75 nM
- ED50 (Rattus norvegicus [3]): 1.1 mg/kg
- Ratio ED50 (Rattus norvegicus [8]): 7.5
- ED50 (Rattus norvegicus [9]): 8.3 mg/kg
- ED50 (Rattus norvegicus [10]): 32 mg/kg
- EC50 [4]: 10 nM
- Ki (D(2) dopamine receptor): 0.417 nM
- Ratio ED50 (Rattus norvegicus [11]): >36
- pKb [12]: 8.29

SMILES: CC(C)Oc1ccccc1OCCNCc1cccc(C2CCCC2)c1
- Emax [1]: 71.2%
- Ki [5]: 302 nM
- Ki [2]: 16.6 nM
- EC50 [4]: 195 nM
- Ki (D(2) dopamine receptor): 0.562 nM

SMILES: CC(C)Oc1ccccc1OCCNCc1cccc(-c2ccco2)c1
- Ki [5]: 372 nM
- Ki [2]: 67.6 nM
- EC50 [4]: > 10000 nM
- Ki (D(2) dopamine receptor): 0.339 nM

SMILES: C1=C(c2cccc(CNCCOc3cccc4c3OCO4)c2)CCC1
- Emax [1]: 70.7%
- Ki [2]: 20.9 nM
- EC50 [4]: 135 nM
- Ki (D(2) dopamine receptor): 2.57 nM

SMILES: Fc1ccc(-c2cncc(CN3CCN(c4cccc5c4OCCO5)CC3)c2)cc1 [ADOPRAZINE]
- ED50 (Rattus norvegicus [6]): > 40 mg/kg
- Emax [1]: 45.3%
- Ki [5]: 724 nM
- Ki [2]: 2.29 nM
- ED50 (Rattus norvegicus [3]): 1.4 mg/kg
- ED50 (Rattus norvegicus [9]): 0.32 mg/kg
- ED50 (Rattus norvegicus [10]): 1.7 mg/kg
- EC50 [4]: 5.89 nM
- pKb [12]: 7.81

SMILES: CC1(C)COc2c(OCCNCc3cccc(C4=CCCC4)c3)cccc21
- Emax [1]: 72.4%
- Ki [2]: 42.7 nM
- Activity (Rattus norvegicus [3]): Active
- EC50 [4]: 112 nM
- Ki (D(2) dopamine receptor): 0.813 nM
